Assay [1] deals with DNA topoisomerase 2-alpha (Homo sapiens) (UniProt P11388). The assay is described as follows: Inhibition of topoisomerase 2 (unknown origin)-mediated kinetoplast DNA decatenation assessed as intensity of supercoiled DNA after 30 mins by agarose gel electrophoresis relative to etoposide. The procedure, abridged:
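kDNA with 2 U topoisomerase II, 37 °C for 30 min, then proteinase K for 15 min at 37 °C and a 1% agarose TAE gel at 1 V/cm. Supercoiled-DNA band intensity was measured, and each compound's value was standardized by dividing it by the etoposide value.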

Assay [2] deals with T1, DNA topoisomerase 1 (Homo sapiens) (UniProt P11387).
T1 sequence (whole entry): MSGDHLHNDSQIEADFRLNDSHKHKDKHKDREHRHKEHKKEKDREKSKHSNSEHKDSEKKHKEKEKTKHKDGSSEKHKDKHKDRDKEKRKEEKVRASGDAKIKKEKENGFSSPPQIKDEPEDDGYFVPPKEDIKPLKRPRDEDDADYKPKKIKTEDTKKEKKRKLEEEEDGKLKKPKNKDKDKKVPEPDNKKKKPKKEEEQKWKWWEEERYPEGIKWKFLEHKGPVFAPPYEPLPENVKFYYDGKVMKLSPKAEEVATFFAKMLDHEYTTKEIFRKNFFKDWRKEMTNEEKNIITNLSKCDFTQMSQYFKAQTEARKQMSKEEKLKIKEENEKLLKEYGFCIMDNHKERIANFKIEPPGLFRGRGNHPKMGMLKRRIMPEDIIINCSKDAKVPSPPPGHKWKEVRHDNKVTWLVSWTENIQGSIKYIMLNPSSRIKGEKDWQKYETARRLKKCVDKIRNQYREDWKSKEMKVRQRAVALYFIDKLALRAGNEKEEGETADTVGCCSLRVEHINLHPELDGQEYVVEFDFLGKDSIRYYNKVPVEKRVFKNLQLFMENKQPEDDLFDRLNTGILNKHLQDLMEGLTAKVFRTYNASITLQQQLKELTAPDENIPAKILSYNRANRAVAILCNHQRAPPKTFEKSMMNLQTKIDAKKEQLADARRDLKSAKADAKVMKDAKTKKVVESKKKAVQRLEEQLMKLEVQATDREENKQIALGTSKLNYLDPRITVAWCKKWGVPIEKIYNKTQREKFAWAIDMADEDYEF
Kind of assay: Inhibition of topoisomerase 1 (unknown origin)-mediated relaxation of supercoiled plasmid DNA assessed as intensity of supercoiled DNA after 30 mins by agarose gel electrophoresis relative to camptothecin. An outline of the steps:
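Topo I (2 U) relaxation of 250 ng supercoiled plasmid at pH 7.9 in Tris/NaCl/EDTA/BSA/spermidine/glycerol buffer, 37 °C for 30 min, with matched DMSO. Stopped with SDS, proteinase K digestion, 1% agarose TAE gel, ethidium stain. Supercoiled-band intensity of each compound is divided by that of the camptothecin control.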

The target in assay [3] is DNA topoisomerase 2-alpha (Homo sapiens) (UniProt P11388). The assay is described as follows: Inhibition of topoisomerase 2 (unknown origin)-mediated kinetoplast DNA decatenation assessed as concentration of the compound exhibiting activity of 100 uM etoposide after 30 mins by agarose gel electrophoresis.
Assay [4] concerns the target T1, DNA topoisomerase 1 (Homo sapiens). Kind of assay: Inhibition of topoisomerase 1 (unknown origin)-mediated relaxation of supercoiled plasmid DNA assessed as concentration of the compound exhibiting activity of 100 uM camptothecin after 30 mins by agarose gel electrophoresis.
For assay [5], the target named is DNA topoisomerase 2-alpha (Homo sapiens) (UniProt P11388). The assay is described as follows: Inhibition of topoisomerase 2 (unknown origin)-mediated kinetoplast DNA decatenation at 100 uM after 30 mins by agarose gel electrophoresis.
Assay [6] concerns the target T1, DNA topoisomerase 1 (Homo sapiens). The assay is described as follows: Inhibition of topoisomerase 1 (unknown origin)-mediated relaxation of supercoiled plasmid DNA at 100 uM after 30 mins by agarose gel electrophoresis.

The structures appear in SMILES notation. Active and inactive are the calls of the source. The rule behind the calls is not given here.

Sequence of DNA topoisomerase 2-alpha (Homo sapiens) (P11388 whole entry): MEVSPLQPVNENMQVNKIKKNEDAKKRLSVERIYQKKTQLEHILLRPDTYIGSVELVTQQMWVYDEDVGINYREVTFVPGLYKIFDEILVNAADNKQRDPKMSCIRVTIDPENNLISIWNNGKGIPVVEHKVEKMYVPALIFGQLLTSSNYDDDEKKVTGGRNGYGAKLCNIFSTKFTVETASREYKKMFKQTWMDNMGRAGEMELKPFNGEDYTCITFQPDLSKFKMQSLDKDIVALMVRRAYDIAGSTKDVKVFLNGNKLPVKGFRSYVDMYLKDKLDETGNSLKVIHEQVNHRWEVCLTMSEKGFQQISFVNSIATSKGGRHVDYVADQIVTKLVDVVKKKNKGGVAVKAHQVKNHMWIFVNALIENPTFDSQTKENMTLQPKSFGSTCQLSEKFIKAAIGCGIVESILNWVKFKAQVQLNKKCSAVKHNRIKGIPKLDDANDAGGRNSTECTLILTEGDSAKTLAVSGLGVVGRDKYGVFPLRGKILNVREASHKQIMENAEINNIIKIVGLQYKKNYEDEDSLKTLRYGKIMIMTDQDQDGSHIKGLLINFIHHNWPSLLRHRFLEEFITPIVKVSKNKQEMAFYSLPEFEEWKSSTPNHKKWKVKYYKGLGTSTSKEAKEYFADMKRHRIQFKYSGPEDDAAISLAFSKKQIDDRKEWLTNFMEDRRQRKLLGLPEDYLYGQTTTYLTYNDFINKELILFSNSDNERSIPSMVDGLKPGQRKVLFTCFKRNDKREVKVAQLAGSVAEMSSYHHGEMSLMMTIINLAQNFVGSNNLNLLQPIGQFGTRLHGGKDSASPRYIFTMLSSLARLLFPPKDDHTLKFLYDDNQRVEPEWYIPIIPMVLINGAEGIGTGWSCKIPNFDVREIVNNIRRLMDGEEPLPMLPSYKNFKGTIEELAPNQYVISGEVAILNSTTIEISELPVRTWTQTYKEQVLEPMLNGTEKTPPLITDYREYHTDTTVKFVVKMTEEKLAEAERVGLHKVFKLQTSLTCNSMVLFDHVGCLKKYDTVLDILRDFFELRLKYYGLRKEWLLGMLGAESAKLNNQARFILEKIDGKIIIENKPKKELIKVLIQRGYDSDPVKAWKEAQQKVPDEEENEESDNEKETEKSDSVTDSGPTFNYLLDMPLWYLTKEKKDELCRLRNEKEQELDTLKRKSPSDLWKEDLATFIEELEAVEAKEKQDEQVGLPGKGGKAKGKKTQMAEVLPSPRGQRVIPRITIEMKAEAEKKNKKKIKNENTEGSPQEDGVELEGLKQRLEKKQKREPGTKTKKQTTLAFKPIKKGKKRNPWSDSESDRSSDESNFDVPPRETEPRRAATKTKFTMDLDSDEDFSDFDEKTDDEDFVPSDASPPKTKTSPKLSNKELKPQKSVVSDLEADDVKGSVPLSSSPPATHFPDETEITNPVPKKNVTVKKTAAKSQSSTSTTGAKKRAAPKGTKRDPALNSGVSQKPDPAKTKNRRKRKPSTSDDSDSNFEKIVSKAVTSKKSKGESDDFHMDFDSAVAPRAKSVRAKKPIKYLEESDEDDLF

Consider `CC1(C)CC[C@]2(C(=O)O)CC[C@]3(C)C(=CC[C@@H]4[C@@]5(C)CC[C@H](OC(=O)NCc6ccccc6)C(C)(C)[C@@H]5CC[C@]43C)[C@@H]2C1`, for which the fold change (FC) worked out at 1.12 in assay [1] and 1.64 in assay [2]. Moreover, the Activity in assay [3] is 68 µM; in assay [4] it was 16.1 µM.

As to `CC1(C)CC[C@]2(C(=O)O)CC[C@]3(C)C(=CC[C@@H]4[C@@]5(C)CC[C@H](OS(=O)(=O)c6ccccc6)C(C)(C)[C@@H]5CC[C@]43C)[C@@H]2C1`, the fold change (FC) in assay [1] stood at 0.92; in assay [2], 0.54.

On to `CC1(C)CC[C@]2(C(=O)O)CC[C@]3(C)C(=CC[C@@H]4[C@@]5(C)CC[C@H](O)C(C)(C)[C@@H]5CC[C@]43C)[C@@H]2C1`, for which the fold change (FC) in assay [1] worked out at 0.74; in assay [2] it was 0.84. Also, the values for the Activity in assay [3] and in assay [4] were 276 µM and 265 µM, respectively.

With `CC1(C)CC[C@]2(C(=O)Nc3cccc4ccccc34)CC[C@]3(C)C(=CC[C@@H]4[C@@]5(C)CC[C@H](OC(=O)Nc6cccc7ccccc67)C(C)(C)[C@@H]5CC[C@]43C)[C@@H]2C1`, the fold change (FC) in assay [1] was determined as 1.07; in assay [2], 1.55. Also, the Activity in assay [4] is 17.4 µM. Also, the inhibition result in assay [5] is “Active”.

As to `C=CCNC(=O)O[C@H]1CC[C@]2(C)[C@H]3CC=C4[C@@H]5CC(C)(C)CC[C@]5(C(=O)O)CC[C@@]4(C)[C@]3(C)CC[C@H]2C1(C)C`, the fold change (FC) in assay [1] was found to be 1.26; in assay [2], 1.57. The values for the Activity in assay [3] and in assay [4] were 53 µM and 15.2 µM, respectively.

Consider `CC1(C)CC[C@]2(C(=O)NS(=O)(=O)c3ccccc3)CC[C@]3(C)C(=CC[C@@H]4[C@@]5(C)CC[C@H](OC(=O)NS(=O)(=O)c6ccccc6)C(C)(C)[C@@H]5CC[C@]43C)[C@@H]2C1`, for which the fold change (FC) in assay [1] was found to be 0.91; in assay [2] it was 1.36. Besides, the Activity in assay [4] is 23.1 µM.

As for `COc1cc([C@@H]2c3cc4c(cc3[C@@H](O[C@@H]3O[C@@H]5CO[C@@H](C)O[C@H]5[C@H](O)[C@H]3O)[C@H]3COC(=O)[C@H]23)OCO4)cc(OC)c1O`, the inhibition result in assay [5] is “Active”.

In the case of `CC1(C)CC[C@]2(C(=O)O)CC[C@]3(C)C(=CC[C@@H]4[C@@]5(C)CC[C@H](OC(=O)Nc6cccc7ccccc67)C(C)(C)[C@@H]5CC[C@]43C)[C@@H]2C1`, the fold change (FC) in assay [1] is 1.03; in assay [2], 0.4. Besides, the inhibition result in assay [5] is “Active”.

As to `CC1(C)CC[C@]2(C(=O)NCc3ccccc3)CC[C@]3(C)C(=CC[C@@H]4[C@@]5(C)CC[C@H](OC(=O)NCc6ccccc6)C(C)(C)[C@@H]5CC[C@]43C)[C@@H]2C1`, the fold change (FC) in assay [1] was 1.21; in assay [2], 1.42. Besides, the Activity in assay [3] amounted to 57 µM; in assay [4], 25.4 µM.

For the compound `CC1(C)CC[C@]2(C(=O)NCc3ccccc3)CC[C@]3(C)C(=CC[C@@H]4[C@@]5(C)CC[C@H](O)C(C)(C)[C@@H]5CC[C@]43C)[C@@H]2C1`, the inhibition entry in assay [6] and in assay [5] was “Active” each time. The fold change (FC) in assay [1] was 1.07; in assay [2], 0.98.

As to `CC1(C)CC[C@]2(C(=O)O)CC[C@]3(C)C(=CC[C@@H]4[C@@]5(C)CC[C@H](OC(=O)Nc6ccc(-c7ccccc7)cc6)C(C)(C)[C@@H]5CC[C@]43C)[C@@H]2C1`, the fold change (FC) in assay [1] stood at 1.21; in assay [2] it was 0.79. The Activity in assay [3] stood at 46.5 µM.

These data come from ChEMBL document CHEMBL3097996, “Rational design and synthesis of topoisomerase I and II inhibitors based on oleanolic acid moiety for new anti-cancer drugs” (Bioorg Med Chem, 2014).
